Experimental data from different studies.
Protocols differ between the studies behind these lines.
Read-out: enzyme activity
ABL1: Tyrosine-protein kinase ABL1 (ABL1, Homo sapiens, UniProt P00519)
ABL1 Q252H: Tyrosine-protein kinase ABL1 (ABL1, Homo sapiens, UniProt P00519, Q252H)

With `O=C(Nc1cnn(-c2csc(C(=O)NC3COC3)c2)c1)Nc1ccccc1Cl` the remaining activity was 83.4% (ABL1; inhibitor; 5 µM).
`Cc1cnc(NC2CCOCC2)nc1-n1cnc(C(=O)NC(CN)c2cc(F)cc(Cl)c2)c1` (centres unmarked) gave a remaining activity of 103% (ABL1; inhibitor, radiometric; 1 µM).
The remaining activity of `Cc1[nH]c(/C=C2\C(=O)Nc3ccc(F)cc32)c(C)c1C(=O)N[C@H]1CCN(C(=O)N(C)C)C1` is reported as 107% (ABL1; inhibitor; 1 µM).
`CCCOc1ccc(OC)c(F)c1C(=O)c1ccc(C(=O)N[C@@H]2CNC[C@H]2NC(=O)c2ccc3[nH]ncc3c2)cc1` gave a remaining activity of 76% (ABL1 Q252H; inhibitor; 10 µM).
`Cc1ccc(NC(=O)c2ccc(C)c(C(F)(F)F)c2)cc1C#Cc1nn(C2CCC(O)CC2)c2ncnc(N)c12` (centres unmarked) has a remaining activity of 2% (ABL1 Q252H; 10 µM).
The remaining activity of `CC(C)(C)c1nc2c(s1)c1nc(N)ncc1c1ccc(NS(=O)(=O)c3c(F)cccc3F)c(F)c12` is reported as 93% (ABL1; inhibitor, radiometric; 1 µM).
`COc1cc(Nc2cnc(C#N)c(O[C@H](C)CN(C)C)n2)ncc1-c1cnn(C)c1` gave a remaining activity of 83% (ABL1; inhibitor, radiometric; 1 µM).
The remaining activity of `COc1cc(Cl)c(C(=O)N[C@@H](CN[C@H]2CC[C@@H](N)CC2)Cc2ccc(C#N)cc2)cc1-c1ccc(CN[C@H](C)c2ccc(C)cc2)o1` is reported as 96% (ABL1; inhibitor; 1 µM).
